Laboratory results taken from ChEMBL document CHEMBL1152456, “A MurF inhibitor that disrupts cell wall biosynthesis in Escherichia coli” (Antimicrob Agents Chemother, 2007).
≈ marks a conversion by molar mass, not a printed value. Calls of active or inactive are those of the source. The calls are words filed in the database; no cut-off is given here. Positions of bridges follow the written chain, without caps; N, C: chain ends. Non-standard residues stand in square brackets, D forms with d. Residues, ends and D or L forms follow the SMILES beside them. Dab = NCC[C@H](N)C(=O)O

Assays:
[1] = Inhibition of Escherichia coli MurF assessed as appearance of UDP-MurNAc-pentapeptide product by HPLC
How it was run: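 HPLC assay of E. coli MurF. Enzyme at 4 nM final in 100 mM Tris-Cl pH 8.5, 5 mM ATP, 300 mM NaCl, preincubated 10 min at room temperature with compound or DMSO. D-Ala-D-Ala and a completed Mpl reaction supplying UDP-MurNAc-tripeptide were then added. Reaction ran 15 min at 37°C and was stopped with trifluoroacetic acid. Pentapeptide and tripeptide peaks were quantified by HPLC to give IC50.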

Escherichia coli [2] = experiment: Antibacterial activity against LPS-deffective Escherichia coli OC2530 by CLSI broth microdilution method; type: functional
How it was run: (§1)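 MICs by CLSI broth microdilution in cation-adjusted Mueller-Hinton broth. Strains came from ATCC or an in-house collection; NovaBlue was purchased.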

Staphylococcus aureus [3] = experiment: Antibacterial activity against Staphylococcus aureus ATCC 29213 by CLSI broth microdilution method; type: functional; how it was run: as §1
Escherichia coli [4] = experiment: Antibacterial activity against Escherichia coli OC2605 by CLSI broth microdilution method; type: functional
How it was run: (§2)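 Broth microdilution MIC following CLSI method, in cation-adjusted Mueller-Hinton broth; strains from ATCC or the company strain collection.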

Escherichia coli [5] = experiment: Antibacterial activity against Escherichia coli OC9040 by CLSI broth microdilution method; type: functional; how it was run: as §1
Escherichia coli [6] = experiment: Antibacterial activity against Escherichia coli ATCC 25922 by CLSI broth microdilution method; type: functional; how it was run: as §1
Pseudomonas aeruginosa = experiment: Antibacterial activity against Pseudomonas aeruginosa ATCC 27853 by CLSI broth microdilution method; type: functional; how it was run: as §1
Enterococcus faecalis = experiment: Antibacterial activity against Enterococcus faecalis ATCC 29212 by CLSI broth microdilution method; type: functional; how it was run: as §1
Enterococcus faecium = experiment: Antibacterial activity against Enterococcus faecium OC3312 by CLSI broth microdilution method; type: functional; how it was run: as §1
Staphylococcus aureus [7] = experiment: Antibacterial activity against methicillin-resistant Staphylococcus aureus COL OC3726 by CLSI broth microdilution method; type: functional; how it was run: as §2
Staphylococcus aureus [8] = experiment: Antibacterial activity against methicillin-resistant Staphylococcus aureus OC2878 by CLSI broth microdilution method; type: functional; how it was run: as §2
Staphylococcus aureus [9] = experiment: Antibacterial activity against Staphylococcus aureus OC4172 by CLSI broth microdilution method; type: functional; how it was run: as §1
Escherichia coli [10] = experiment: Antibacterial activity against Escherichia coli NovaBlue by CLSI broth microdilution method; type: functional; how it was run: as §1
Escherichia coli [11] = experiment: Antibacterial activity against LPS-deffective Escherichia coli OC2530 by CLSI broth microdilution method in presence of permeabilizer polymyxin B nonapeptide; type: functional
Escherichia coli [12] = experiment: Antibacterial activity against Escherichia coli ATCC 25922 by CLSI broth microdilution method in presence of permeabilizer polymyxin B nonapeptide; type: functional; how it was run: as §1
Escherichia coli [13] = experiment: Antibacterial activity against Escherichia coli NovaBlue by CLSI broth microdilution method in presence of permeabilizer polymyxin B nonapeptide; type: functional; how it was run: as §1
Escherichia coli [14] = experiment: Antibacterial activity against mid-log culture of LPS-deffective Escherichia coli OC2530 assessed as cell lysis at 2 times MIC by optical density study; type: functional, organism-based
How it was run: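 Growth curve. E. coli OC2530 grown with aeration to mid-log (A600 0.3), compound added at 2x MIC final. Samples transferred at once to replicate Bioscreen wells, 37°C with continuous shaking, A580 read every 15 min; 10 wells per culture.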

Escherichia coli [15] = experiment: Antibacterial activity against LPS-deffective Escherichia coli OC2530 assessed as cell lysis at 2 times MIC by colony forming assay; type: functional, organism-based
Escherichia coli [16] = experiment: Bactericidal activity against LPS-deffective Escherichia coli OC2530 assessed as log reduction in CFU at 2 times MIC after 30 mins relative to control; type: functional
How it was run: (§3)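 Killing. OC2530 at mid-log treated with 2x MIC compound. Aliquots taken from replicate Bioscreen wells at set times, serially diluted in PBS, spiral-plated and colonies counted. Mean ± SD of two independent experiments.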

Escherichia coli [17] = experiment: Bactericidal activity against LPS-deffective Escherichia coli OC2530 assessed as log reduction in CFU at 2 times MIC after 3 hrs relative to control; type: functional; how it was run: as §3
Escherichia coli [18] = experiment: Effect on muropeptide composition in LPS-deffective Escherichia coli OC2530 assessed as increase in UDP-MurNAc-tripeptide level at 2 times MIC after 30 mins relative to control; type: functional
How it was run: (§4)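 UDP-precursor pools. 125 ml OC2530 cultures at A600 0.3 treated with 2x MIC compound or DMSO for 30 min. Cells chilled, washed in cold 0.9% NaCl and lysed in cold 5% trichloroacetic acid 30 min on ice. Supernatants ether-extracted six times. UDP-MurNAc-tripeptide and -pentapeptide purified and quantitated. One representative of two independent experiments.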

Escherichia coli [19] = experiment: Effect on muropeptide composition in LPS-deffective Escherichia coli OC2530 assessed as decrease in UDP-MurNAc-pentapeptide level at 2 times MIC after 30 mins relative to control; type: functional; set-up: scale not given: the % may be the effect or the level left; how it was run: as §4
[20] = Binding affinity to Escherichia coli MurF by HTS assay in presence of ATP
Escherichia coli [21] = experiment: Binding affinity to Escherichia coli MurF assessed as increase in enzyme melting temperature by thermofluor analysis in presence of ATP
How it was run: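 ThermoFluor thermal shift binding assay on E. coli MurF run in the presence of ATP; read-out is the change in Tm.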

Escherichia coli [22] = experiment: Ratio of Kd for Escherichia coli MurF in absence of ATP to Kd for Escherichia coli MurF in presence of ATP
[23] = Binding affinity to Escherichia coli MurF by HTS assay in absence of ATP
Escherichia coli [24] = experiment: Inhibition of Escherichia coli OC2530 MurF assessed as ratio of UDP-MurNAc-tripeptide/UDP-MurNAc-pentapeptide level at 2 times MIC after 30 mins by HPLC; how it was run: as §4

IC50 [1] [µM] | MIC (Escherichia coli [2]) [µg/mL] | MIC (Staphylococcus aureus [3]) [µg/mL] | ΔTm (Escherichia coli [21]) [°C] | Structure (SMILES) | Kd [20] [µM] | Kd [23] [µM] | other results
0.44 | 32 (≈ 80.3 µM) | 32 (≈ 80.3 µM) | 1.74 | O=C(NC(c1ccc2c(c1)OCO2)c1ccc2cccnc2c1O)c1ccccc1 (stereo unspecified) | 12 | 50 | Ratio (Escherichia coli [22]): 4
16 | 8 (≈ 19.3 µM) | 32 (≈ 77.2 µM) | 2.86 | COc1ccc(C(NC(=O)c2ccccc2)c2ccc3cccnc3c2O)cc1OC (stereo unspecified) | 14 | 100 | Ratio (Escherichia coli [22]): 4; Ratio (Escherichia coli [24]): 0.04
25 | > 64 | > 64 | 0.74 | COc1ccc(C(=O)NC(c2ccc(OC)c(OC)c2)c2cc(Cl)c3cccnc3c2O)cc1 (stereo unspecified) | – | – | –
0.75 | > 32 | > 32 | 1.59 | COc1cccc(C(=O)NC(c2ccc3c(c2)OCO3)c2cc(Cl)c3cccnc3c2O)c1 (stereo unspecified) | 4.5 | 3.3 | –
1.9 | > 32 | > 32 | 2.2 | COc1cccc(C(=O)NC(c2ccccc2OC)c2cc(Cl)c3cccnc3c2O)c1 (stereo unspecified) | 14 | 10 | –
0.87 | 32 (≈ 86.9 µM) | 32 (≈ 86.9 µM) | 2.41 | Cc1ccc(C(NC(=O)c2ccccc2)c2ccc3cccnc3c2O)cc1 (stereo unspecified) | 20 | 33 | Ratio (Escherichia coli [24]): 0.02
0.33 | > 32 | > 32 | 1.82 | COc1ccc(C(NC(=O)c2cccc(OC)c2)c2cc(Cl)c3cccnc3c2O)cc1 (stereo unspecified) | 11 | 2.5 | –
1.25 | > 32 | > 32 | 1.81 | COc1cccc(C(=O)NC(/C=C/c2ccccc2)c2cc(Cl)c3cccnc3c2O)c1 (stereo unspecified) | 10 | 3.3 | –
– | 6.2 (≈ 6.44 µM) | 50 (≈ 51.9 µM) | – | CC(C)C[C@@H]1NC(=O)[C@@H](Cc2ccccc2)NC(=O)[C@H](CCN)NC(=O)[C@@H](NC(=O)[C@H](CCN)NC(=O)[C@@H](N)[C@@H](C)O)CCNC(=O)[C@H]([C@@H](C)O)NC(=O)[C@H](CCN)NC(=O)[C@H](CCN)NC1=O [POLYMYXIN B NONAPEPTIDE] (H-T[Dab][Dab][Dab][dF]L[Dab][Dab]T; lactam 3-C) | – | – | MIC (Escherichia coli [10]): 25 µg/mL (≈ 26 µM)
0.8 | 16 (≈ 43 µM) | 32 (≈ 85.9 µM) | 3.35 | O=C(NC(c1ccccc1F)c1ccc2cccnc2c1O)c1ccccc1 (stereo unspecified) | 20 | 20 | –

Structure (SMILES) | IC50 [1] [µM] | MIC (Escherichia coli [2]) [µg/mL] | MIC (Staphylococcus aureus [3]) [µg/mL] | ΔTm (Escherichia coli [21]) [°C] | Kd [20] [µM] | Kd [23] [µM] | other results
O=C(Nc1ccc(F)cc1)OC(CCN1CCC(O)(c2ccc(Cl)cc2)CC1)c1ccccc1 (stereo unspecified) | 26 | 8 (≈ 16.6 µM) | 16 (≈ 33.1 µM) | – | – | – | MIC (Escherichia coli [4]): > 32 µg/mL; MIC (Escherichia coli [5]): > 32 µg/mL; MIC (Escherichia coli [6]): > 32 µg/mL; MIC (Pseudomonas aeruginosa): > 32 µg/mL; MIC (Enterococcus faecalis): 16 µg/mL (≈ 33.1 µM); MIC (Enterococcus faecium): 16 µg/mL (≈ 33.1 µM); MIC (Staphylococcus aureus [7]): 16 µg/mL (≈ 33.1 µM); MIC (Staphylococcus aureus [8]): 16 µg/mL (≈ 33.1 µM); MIC (Staphylococcus aureus [9]): 8 µg/mL (≈ 16.6 µM); MIC (Escherichia coli [10]): > 64 µg/mL; MIC (Escherichia coli [11]): 4 µg/mL; MIC (Escherichia coli [12]): 16 µg/mL; MIC (Escherichia coli [13]): 16 µg/mL; Activity (Escherichia coli [14]): Active; Activity (Escherichia coli [15]): Active; Activity (Escherichia coli [16]): 1; Activity (Escherichia coli [17]): 5; fold change (FC) (Escherichia coli [18]): 15; Activity (Escherichia coli [19]): 50%
N[C@@H]1CONC1=O [CYCLOSERINE] | – | 64 (≈ 627 µM) | 32 (≈ 313 µM) | – | – | – | Ratio (Escherichia coli [24]): 30.3; MIC (Escherichia coli [4]): 16 µg/mL (≈ 157 µM); MIC (Escherichia coli [5]): 32 µg/mL (≈ 313 µM); MIC (Escherichia coli [6]): 32 µg/mL (≈ 313 µM); MIC (Pseudomonas aeruginosa): > 128 µg/mL; MIC (Enterococcus faecalis): 128 µg/mL (≈ 1250 µM); MIC (Enterococcus faecium): 64 µg/mL (≈ 627 µM); MIC (Staphylococcus aureus [7]): 32 µg/mL (≈ 313 µM); MIC (Staphylococcus aureus [8]): 64 µg/mL (≈ 627 µM); MIC (Staphylococcus aureus [9]): 32 µg/mL (≈ 313 µM); MIC (Escherichia coli [10]): 64 µg/mL (≈ 627 µM); MIC (Escherichia coli [11]): 64 µg/mL; MIC (Escherichia coli [12]): 32 µg/mL; MIC (Escherichia coli [13]): 64 µg/mL; Activity (Escherichia coli [14]): Active; Activity (Escherichia coli [15]): Active; Activity (Escherichia coli [16]): 0.5; Activity (Escherichia coli [17]): >5
